Where a SMILES comes first, the peptide text is derived from it. [ ]: non-standard residue; d: D form.
Legend:
[1] = test system: WD-fed LDLr-/- mice; assay: Plasma total cholesterol in peptide-treated WD-fed mice; type: in vivo, mouse
Summary of the method: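 Western-diet-fed LDLr-/- mice received test compound at 180 µM in drinking water (PBS pH 7.4, 1% sucrose; vehicle controls) starting with the diet switch. Plasma total cholesterol was measured enzymatically at the two-week blood draw. Results given as mean ± SD.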

[2] = test system: gut microbiota from cecum of WD-fed LDLr-/- mice; assay: In vitro en masse gut microbiota screening assay; type: cell-based, mouse; settings: en masse screen, result in words
Summary of the method: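 Cecal contents came from female LDLr-/- mice (8–10 weeks) fed WD for two weeks, pooled from 3 co-housed mice, with all steps anaerobic. The PBS suspension was diluted 1:12.5 in Chopped Meat Carbohydrate Broth and dosed with test compound at a final 16 or 64 µM. Ampicillin (4 µg/mL) and chloramphenicol (8 µg/mL) were controls. Samples ran 20 h at 37 °C with hourly OD600, then 16S sequencing gave genus-level Shannon diversity and the Bacteroidetes:Firmicutes ratio.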

[3] = test system: WD-fed LDLr-/- mice; assay: In vivo safety during 10-week daily oral dosing; design: species or system mouse
Summary of the method: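 Mice were weaned at 4 weeks and fed chow, then switched at 8–12 weeks to Western diet for 10 weeks. Test compound was dissolved by sonication in PBS (pH 7.4) with 1% sucrose, given ad libitum in drinking water at 180 µM and refreshed daily or every other day. Vehicle controls received PBS/1% sucrose. Liver enzyme activities in plasma were measured by enzymatic assays.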

[4] = Pharmacokinetics, LC-MS SIM quantitation in plasma; type: in vivo, mouse; settings: pharmacokinetic and excretion studies, result in words
[5] = test system: WD-fed LDLr-/- mice; assay: Analysis of atherosclerosis; type: in vivo, mouse; settings: completion of the 10-week study, en face staining, vs vehicle
Summary of the method: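 LDLr-/- mice, moved from chow to Western diet (15.8% fat, 1.25% cholesterol, no cholate) at 8–12 weeks, given test compound at 180 µM in drinking water (PBS pH 7.4, 1% sucrose; vehicle alone for controls) for 10 weeks. Lesions assessed by en face staining of the entire aorta and by aortic root sectioning. n=8 treated, 18 vehicle; mean ± SD, one-way ANOVA with Dunnett test.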

[6] = LC-MS SIM quantitation of peptide levels in feces; type: in vivo, mouse; settings: pharmacokinetic and excretion studies, result in words
Summary of the method: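 Intact test compound was measured in extracted feces by LC-MS selected ion monitoring of the parent ions. Standard curves came from two independent extractions. Fecal samples were taken at week 5 (n=4 mice per group) and measured in duplicate. Daily dry fecal output was weighed over 24 h in individually housed mice. Expected maximum fecal level was calculated from the 0.18 mM drinking-water concentration, water intake and fecal output.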

[7] = 10 weeks daily oral administration, n=7 treated mice

SMILES	reduction of plasma total cholesterol compared to the untreated WD group ([1]; two-week time point, oral in drinking water, ~35 mg/kg/day) [%]	remodeling of the microbiota community in vitro [2]	signs of discomfort or toxicity ([3]; 10-week daily-dosing regimen, ad libitum in the drinking water, ~35 mg/kg/day)	liver weights and spleen weights [3, 7]	plasma levels of ALT and AST [3, 7]	body weights ([3]; during the 10-week treatment, n=7 treated mice)	oral systemic bioavailability [4]	reduction of whole aorta atherosclerotic lesion area [5] [%]	stability in the gut [6]	total plasma cholesterol compared to vehicle controls ([1]; 2-wk timepoint, oral dosing, result in words)
CC(C)C[C@@H]1NC(=O)[C@@H](Cc2c[nH]c3ccccc23)NC(=O)[C@H](CCCCN)NC(=O)[C@@H](Cc2c[nH]cn2)NC(=O)[C@H](CO)NC(=O)[C@@H](Cc2c[nH]cn2)NC(=O)[C@H](CCCCN)NC(=O)[C@@H](Cc2c[nH]c3ccccc23)NC1=O [peptide 1] (cyclo([dW]L[dW]K[dH]S[dH]K))	37	did remodel the microbiota community in vitro	no signs of discomfort or toxicity	did not significantly differ from vehicle controls	did not significantly differ from vehicle controls	did not differ from vehicle controls	non-absorbable (lack oral systemic bioavailability)	37	remain largely intact throughout the gut	–
NC(=O)CC[C@@H]1NC(=O)[C@@H](Cc2c[nH]cn2)NC(=O)[C@H](Cc2c[nH]cn2)NC(=O)[C@@H](CCC(N)=O)NC(=O)[C@H](Cc2ccc(O)cc2)NC(=O)[C@@H](Cc2c[nH]c3ccccc23)NC(=O)[C@H](Cc2c[nH]c3ccccc23)NC(=O)[C@@H](Cc2ccccc2)NC1=O [peptide 15] (cyclo(H[dH]Q[dF]W[dW]Y[dQ]))	–	remodeled the gut microbiota in vitro, but not toward a CHD-like state	–	–	–	–	–	–	–	did not reduce plasma total cholesterol levels
